Screens as filed in PubChem.
An excerpt weighted towards active compounds, which were near 3.7% of everything screened.
KCNQ1 pot: human KCNQ1 channel potentiation or activation; B-score at 10 µM; 310,000 tested, 0.35% active; CHO-K1 KCNQ1, thallium flux FluxOR fluorescence; stronger effect = higher value; P51787;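 active = fluorescence ratio B-score, a plate-corrected score, at least three library SD, with initial intensity B-score within 5 SD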
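Assay system: stable KCNQ1 CHO-K1 line; medium: assay buffer, equal DMSO in all wells; timing: 90 min dye loading and 20 min compound exposure, both at room temperature; technique: kinetic FluxOR thallium fluorescence, 10-s 1-Hz baseline, 110-s post-stimulus read; read-out basis: B score of baseline-normalized fluorescence ratio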
Kir21 block: inhibitors of mouse Kir2.1 inward-rectifier potassium channel; P35561; HEK293-Kir2.1, FluxOR thallium flux fluorescence; stronger effect = lower value; B-score at 10 µM; 310,000 tested, 0.85% active;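 active = fluorescence ratio B-score at or below minus 3 SD of library scores, with starting-brightness B-score within 2 SD, cut at about -4.2 in these data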;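 also: channel flux triggered by added potassium and thallium sulfate stimulus; B-score of peak minus minimum fluorescence over baseline after thallium stimulus; more negative B-score means stronger Kir2.1 block with less thallium influx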
KCNK3 block: human KCNK3 channel inhibition, primary screen; B-score at 10 µM; CHO-KCNK3 thallium flux, FluxOR fluorescence; stronger effect = lower value; 340,000 tested, 0.84% active; O14649;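 active = B-score under library mean minus 4 SD, starting fluorescence ratio at most library mean plus 5 SD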;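 also: more negative B-score means stronger inhibition of thallium flux through KCNK3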
KCNK9 inh: inhibitors of human KCNK9 two-pore domain potassium channel. HEK293 KCNK9, FluxOR thallium flux fluorescence; stronger effect = lower value. B-score at 10 µM. 310,000 tested, 1.2% active. AID 488922;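 active = ratio B-score over 3 SD below the library mean, with starting fluorescence within 5 SD of its mean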;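 also: negative B-score means less thallium flux so channel inhibition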
Target sequence (Q9NPC2 whole entry, looked up, the tested form may be a part): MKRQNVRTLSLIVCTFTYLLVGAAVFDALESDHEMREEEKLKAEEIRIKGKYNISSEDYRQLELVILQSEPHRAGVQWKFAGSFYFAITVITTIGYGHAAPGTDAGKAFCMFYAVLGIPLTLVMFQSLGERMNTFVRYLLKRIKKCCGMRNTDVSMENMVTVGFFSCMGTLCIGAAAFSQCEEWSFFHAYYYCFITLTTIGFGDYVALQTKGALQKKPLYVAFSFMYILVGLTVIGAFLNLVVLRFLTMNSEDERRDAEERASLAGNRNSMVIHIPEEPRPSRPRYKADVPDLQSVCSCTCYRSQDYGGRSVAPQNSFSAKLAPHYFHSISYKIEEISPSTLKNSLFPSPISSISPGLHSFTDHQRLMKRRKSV
hERG rescue: compounds protecting human hERG from proarrhythmic drug block; Q12809; AID 1511; CHO-hERG, FluxOR thallium flux, dofetilide IC70 present; activation (rescue from dofetilide block), less the hit threshold, % at 10 µM; 310,000 tested, 0.51% active;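 active = activation above the mean of controls blocked by dofetilide plus 5 SD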;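 also: thallium influx through hERG after potassium depolarization seen as dye fluorescence rise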
KCNQ1 block: human KCNQ1 channel inhibition | 310,000 tested, 1.3% active | B-score at 10 µM | CHO-K1 KCNQ1, FluxOR thallium flux fluorescence; stronger effect = higher value | AID 2642;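 active = compounds whose thallium flux B-score, printed positive for inhibition, exceeds three library SD while starting fluorescence stays within three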;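 also: channel opened by potassium depolarization with thallium stimulus after 20 min compound exposure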
KCNQ1 block val: human KCNQ1 channel inhibition, validation assay. 1,600 tested, 93% active. shares compounds with KCNQ1 block. KCNQ1 cell line, FluxOR thallium flux fluorescence. AID 588353. inhibition, % at 10 µM;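 active = primary screen active, with duplicate mean exceeding buffer control mean plus 3 SD of buffer wells, cut at about 28% in these data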
CHO KCNQ1 ctr: activity in parental CHO cells lacking KCNQ1; shares compounds with KCNQ1 block; parental CHO-K1, FluxOR thallium flux fluorescence ratio; stronger effect = lower value; zero means no signal rise above baseline; fluorescence ratio (Tl flux) at 10 µM; 1,600 tested, 21% active;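 active = mean of duplicate thallium-flux fluorescence ratios in parental host cells more than 5 SD below the buffer control mean, cut at about 0.38 in these data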;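 also: ratio is peak minus minimum fluorescence divided by baseline fluorescence; actives read low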
KCNQ1 APC inh: blocks human KCNQ1 current in automated patch clamp; KCNQ1-CHO cells; calls only at 10 µM; shares compounds with KCNQ1 block; 490 tested, 20% active;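 active = KCNQ1 current drop exceeding 3 SD of negative control wells, seen in both duplicate runs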;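 also: steady state current during a 2 s step from -80 to +40 mV; negative values mean current inhibition and positive values mean potentiation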
KCNQ2 inh: rat KCNQ2 inhibition in KCNQ1 inhibitor specificity screen. AID 651746. shares compounds with KCNQ1 block. KCNQ2 cells, FluxOR thallium flux fluorescence. inhibition, % at 10 µM. 1,600 tested, 71% active;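 active = mean percent inhibition of the KCNQ2 thallium signal more than 5 SD above the buffer-only control wells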;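 also: KCNQ2 expressed in CHO cells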
KCNQ1-KCNE1 inh: KCNQ1 inhibitor that also blocks human KCNQ1/KCNE1 channel; KCNQ1/KCNE1 cells, FluxOR thallium flux fluorescence; AID 652147; shares compounds with KCNQ1 block; 1,600 tested, 77% active; inhibition, % at 10 µM;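 active = mean percent inhibition of duplicate wells above the buffer-only control mean plus 3 SD of those controls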
KCNK9 inh conf: confirmation of human KCNK9 potassium channel inhibitors. shares compounds with KCNK9 inh. HEK293 KCNK9 cells, FluxOR thallium flux fluorescence. inhibition, % at 10 µM. 4,900 tested, 43% active;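 active = thallium signal inhibited by more than 5 SD of the compound-free buffer control wells, on both duplicate plates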
Kir21 sel: mouse Kir2.1 off-target activity of KCNK9 modulators; AID 492993; shares compounds with KCNK9 inh; 4,900 tested, 4% active; inhibition, % at 10 µM; Kir2.1 cells, FluxOR thallium flux fluorescence;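 active = thallium signal drop more than 5 SD beyond the mean of the no-compound control wells, seen in both duplicate plates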;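 also: signal is fluorescence rise after thallium addition divided by baseline fluorescence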
KCNK9 uninduced: second check of KCNK9 modulator effects in non-induced HEK293 cells; shares compounds with KCNK9 inh; FluxOR thallium flux; inhibition, % at 10 µM; 4,900 tested, 40% active;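 active = thallium signal drop beyond 5 SD of the untreated control mean, on both duplicate plates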
Of the large screens only hits and unclear results are named; the others gave an inactive call (follow-up assays come after a bar, where shown).

CC1=C(SCc2ccccc2)C(=O)c2ccccc2C1=O	none (no result: KCNQ1 pot, Kir21 block, KCNK9 inh, hERG rescue, KCNQ1 block)
O=[N+]([O-])c1ccc(O)c(/C=N/n2c(CO)nc3ccccc32)c1	none
CCOc1ccccc1NC(=O)c1csc(C)c1C	none
O=C(NCc1cc(C(F)(F)F)cc(C(F)(F)F)c1)C1CC(c2ccccc2C(F)(F)F)=NO1 (configuration not stated)	none (no result: KCNK3 block)
C=CCOC(=O)C1=C(C)NC(C)=C(C(=O)OCC=C)C1/C=C/c1ccccc1	KCNK3 block -11, KCNQ1 block 12 | KCNQ1 block val 135 | CHO KCNQ1 ctr inactive | KCNQ1 APC inh inactive | KCNQ2 inh 101% | KCNQ1-KCNE1 inh 126%
N#C/C(=C/c1ccc(N2CCOCC2)o1)c1ccc(Br)cc1	KCNK9 inh -12, KCNQ1 block 16 | KCNQ1 block val 167 | CHO KCNQ1 ctr 0.26 | KCNQ2 inh inactive | KCNQ1-KCNE1 inh active | KCNK9 inh conf 71% | Kir21 sel 36% | KCNK9 uninduced 70%
Cc1ccc(C)c(N2CCN(C(=O)C(Cc3ccccc3)n3cccc3)CC2)c1 (configuration not stated)	KCNK9 inh -13, KCNQ1 block 14 | KCNQ1 block val 116 | CHO KCNQ1 ctr 0.36 | KCNQ2 inh 103% | KCNQ1-KCNE1 inh 166% | KCNK9 inh conf 58% | Kir21 sel inactive | KCNK9 uninduced 40%
Cc1cc(C(=O)Nc2ccc(Cl)cc2)c(C)n1-c1ccccc1	KCNQ1 block 13 | KCNQ1 block val 124.0 | CHO KCNQ1 ctr inactive | KCNQ1 APC inh inactive | KCNQ2 inh 115.0% | KCNQ1-KCNE1 inh 98.0% | KCNK9 inh conf inactive | Kir21 sel inactive | KCNK9 uninduced inactive
CCOc1ccc(OC(=O)NC(c2ccccc2)C(Cl)(Cl)Cl)cc1 (configuration not stated)	KCNQ1 block 8 | KCNQ1 block val 111.0 | CHO KCNQ1 ctr inactive | KCNQ2 inh 100.7% | KCNQ1-KCNE1 inh 168.5% | KCNK9 inh conf inactive | Kir21 sel inactive | KCNK9 uninduced inactive
COc1cc(OC)cc(C(=O)N2CCCC(Nc3ccc(F)cc3)C2)c1 (configuration not stated)	none
Cc1ccc(NC(=O)CSCc2ccc(F)cc2)cc1	none
CC(C)(C)c1ccc(-c2nc(NCc3cccnc3)c3ccccc3n2)cc1	KCNK9 inh -9.27, KCNQ1 block 15 | KCNQ1 block val 152.5 | CHO KCNQ1 ctr inactive | KCNQ1 APC inh inactive | KCNQ2 inh 100.0% | KCNQ1-KCNE1 inh 186.0% | KCNK9 inh conf 26.0% | Kir21 sel inactive | KCNK9 uninduced 41.5%
O=C(Nc1nc(-c2ccco2)cs1)c1ccccc1	none
CCc1ccccc1NCC(=O)Nc1ccc(Cl)c(C(F)(F)F)c1	KCNQ1 block 8 | KCNQ1 block val 50.0 | CHO KCNQ1 ctr inactive | KCNQ2 inh 61.7% | KCNQ1-KCNE1 inh inactive | KCNK9 inh conf inactive | Kir21 sel inactive | KCNK9 uninduced 39.5%
